Experimental data reported in ChEMBL document CHEMBL5143669, “Stapled peptides as scaffolds for developing radiotracers for intracellular targets: Preliminary evaluation of a radioiodinated MDM2-binding stapled peptide in the SJSA-1 osteosarcoma model” (Bioorg Med Chem Lett, 2022).

Experiments:
[1] = Biodistribution in Stomach of athymic mouse xenografted with human SJSA-1 cells at 166.5 kBq, iv after 24 hrs by automated gamma counting method; assay type: ADME, organism-based; details: in vivo
Procedure, shortened: (§1)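 Athymic mice bearing flank SJSA-1 xenografts received 125I-SIB-labeled peptide (166.5 kBq, 100 μL) by tail vein; groups of five per time point. Tumor, blood and organs were taken at 0.5–24 h and counted by gamma counter; values expressed as %ID/g.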

[2] = Biodistribution in Heart of athymic mouse xenografted with human SJSA-1 cells at 166.5 kBq, iv after 6 hrs by automated gamma counting method; assay type: ADME, organism-based; details: in vivo
Procedure, shortened: (§2)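 125I-labeled peptide (166.5 kBq in 100 μL) was injected via tail vein into athymic mice bearing flank SJSA-1 xenografts, n = 5 per time point. Tumors, blood and major organs were gamma-counted at 0.5, 2, 6 and 24 h post-injection. Values are %ID/g.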

[3] = Biodistribution in Blood of athymic mouse xenografted with human SJSA-1 cells at 166.5 kBq, iv after 30 mins by automated gamma counting method; assay type: ADME, organism-based; details: in vivo, 0.5 h; procedure, shortened: as §2
[4] = Biodistribution in Bone of athymic mouse xenografted with human SJSA-1 cells at 166.5 kBq, iv after 2 hrs by automated gamma counting method; assay type: ADME, organism-based, Bone element; details: in vivo; procedure, shortened: as §2
[5] = Biodistribution in Skin of athymic mouse xenografted with human SJSA-1 cells at 166.5 kBq, iv after 30 mins by automated gamma counting method; assay type: ADME, organism-based, Skin of body; details: in vivo, 0.5 h; procedure, shortened: as §2
[6] = Biodistribution in Spleen of athymic mouse xenografted with human SJSA-1 cells at 166.5 kBq, iv after 24 hrs by automated gamma counting method; assay type: ADME, organism-based; details: in vivo; procedure, shortened: as §2
[7] = Biodistribution in Urinary bladder of athymic mouse xenografted with human SJSA-1 cells at 166.5 kBq, iv after 6 hrs by automated gamma counting method; assay type: ADME, organism-based; details: in vivo; procedure, shortened: as §1
[8] = Drug uptake in MDM2-amplified human SJSA-1 cells expressing wild type p53 at 5 to 50 uM incubated for 60 mins; assay type: ADME, cell-based; details: sjsa-1, 1 h, dose 5-50 µM
Procedure, shortened: (§3)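 For uptake kinetics, SJSA-1 cells in serum-free RPMI-1640 were incubated 30–120 min with 125I-labeled peptide, with or without 50 μM unlabeled parent peptide. Cells were washed with PBS and lysed, and uptake was normalized to protein (%/mg protein). Triplicates, mean ± SD.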

[9] = Biodistribution in Thyroid of athymic mouse xenografted with human SJSA-1 cells at 166.5 kBq, iv after 2 hrs by automated gamma counting method; assay type: ADME, organism-based, Thyroid gland; details: in vivo; procedure, shortened: as §1
[10] = Biodistribution in Tumor of athymic mouse xenografted with human SJSA-1 cells at 166.5 kBq, iv after 2 hrs by automated gamma counting method; assay type: ADME, organism-based, Neoplasm; details: in vivo; procedure, shortened: as §1
[11] = Stability in human serum assessed as intact peptide level at 37 degC incubated for 72 hrs by RP-HPLC analysis; assay type: ADME, cell-free; details: read-out: Drug uptake
Procedure, shortened: (§4)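 125I-labeled peptide was incubated in human serum at 37 °C for up to 72 h. Aliquots were run by RP-HPLC (RP-18 column, ethanol/0.05 M sodium acetate pH 5.5 gradient, 1 mL/min), and intact peptide was expressed as percentage of injected activity.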

[12] = Biodistribution in Tumor of athymic mouse xenografted with human SJSA-1 cells at 166.5 kBq, iv after 30 mins by automated gamma counting method; assay type: ADME, organism-based, Neoplasm; details: in vivo, 0.5 h; procedure, shortened: as §1
[13] = Biodistribution in Small intestine of athymic mouse xenografted with human SJSA-1 cells at 166.5 kBq, iv after 6 hrs by automated gamma counting method; assay type: ADME, organism-based; details: in vivo; procedure, shortened: as §2
[14] = Biodistribution in Small intestine of athymic mouse xenografted with human SJSA-1 cells at 166.5 kBq, iv after 30 mins by automated gamma counting method; assay type: ADME, organism-based; details: in vivo, 0.5 h; procedure, shortened: as §2
[15] = Biodistribution in Tumor of athymic mouse xenografted with human SJSA-1 cells at 166.5 kBq, iv after 6 hrs by automated gamma counting method; assay type: ADME, organism-based, Neoplasm; details: in vivo; procedure, shortened: as §1
[16] = Biodistribution in Kidney of athymic mouse xenografted with human SJSA-1 cells at 166.5 kBq, iv after 6 hrs by automated gamma counting method; assay type: ADME, organism-based; details: in vivo; procedure, shortened: as §2
[17] = Biodistribution in Skin of athymic mouse xenografted with human SJSA-1 cells at 166.5 kBq, iv after 2 hrs by automated gamma counting method; assay type: ADME, organism-based, Skin of body; details: in vivo; procedure, shortened: as §2
[18] = Biodistribution in Skin of athymic mouse xenografted with human SJSA-1 cells at 166.5 kBq, iv after 6 hrs by automated gamma counting method; assay type: ADME, organism-based, Skin of body; details: in vivo; procedure, shortened: as §2
[19] = Biodistribution in Brain of athymic mouse xenografted with human SJSA-1 cells at 166.5 kBq, iv after 2 hrs by automated gamma counting method; assay type: ADME, organism-based; details: in vivo; procedure, shortened: as §2
[20] = Biodistribution in Blood of athymic mouse xenografted with human SJSA-1 cells at 166.5 kBq, iv after 24 hrs by automated gamma counting method; assay type: ADME, organism-based; details: in vivo; procedure, shortened: as §2
[21] = Biodistribution in Large intestine of athymic mouse xenografted with human SJSA-1 cells at 166.5 kBq, iv after 6 hrs by automated gamma counting method; assay type: ADME, organism-based; details: in vivo; procedure, shortened: as §2
[22] = Biodistribution in Kidney of athymic mouse xenografted with human SJSA-1 cells at 166.5 kBq, iv after 24 hrs by automated gamma counting method; assay type: ADME, organism-based; details: in vivo; procedure, shortened: as §2
[23] = Biodistribution in Brain of athymic mouse xenografted with human SJSA-1 cells at 166.5 kBq, iv after 24 hrs by automated gamma counting method; assay type: ADME, organism-based; details: in vivo; procedure, shortened: as §2
[24] = Biodistribution in Liver of athymic mouse xenografted with human SJSA-1 cells at 166.5 kBq, iv after 2 hrs by automated gamma counting method; assay type: ADME, organism-based; details: in vivo; procedure, shortened: as §2
[25] = Biodistribution in Large intestine of athymic mouse xenografted with human SJSA-1 cells at 166.5 kBq, iv after 24 hrs by automated gamma counting method; assay type: ADME, organism-based; details: in vivo; procedure, shortened: as §2
[26] = Biodistribution in Spleen of athymic mouse xenografted with human SJSA-1 cells at 166.5 kBq, iv after 30 mins by automated gamma counting method; assay type: ADME, organism-based; details: in vivo, 0.5 h; procedure, shortened: as §2
[27] = Drug uptake in MDM2-amplified human SJSA-1 cells expressing wild type p53 assessed as initially bound radioactivity incubated for 0.5 hrs subsequently re-incubating the cells with fresh medium for up to 2 hrs; assay type: ADME, cell-based; details: sjsa-1, 0.5 h
Procedure, shortened: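 SJSA-1 cells were loaded with 125I-labeled peptide for 1 h, then reincubated in fresh medium for 0.5–2 h. Cell-retained activity and cumulative release into the supernatant were expressed as percentage of initially bound activity.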

[28] = Biodistribution in Muscle of athymic mouse xenografted with human SJSA-1 cells at 166.5 kBq, iv after 30 mins by automated gamma counting method; assay type: ADME, organism-based, Muscle tissue; details: in vivo, 0.5 h; procedure, shortened: as §2
[29] = Drug uptake in MDM2-amplified human SJSA-1 cells expressing wild type p53 at 5 to 50 uM incubated for 30 mins; assay type: ADME, cell-based; details: sjsa-1, 0.5 h, dose 5-50 µM; procedure, shortened: as §3
[30] = Biodistribution in Liver of athymic mouse xenografted with human SJSA-1 cells at 166.5 kBq, iv after 24 hrs by automated gamma counting method; assay type: ADME, organism-based; details: in vivo; procedure, shortened: as §2
[31] = Lipophilicity, logD of the compound using n-octanol and phosphate-buffered saline at pH 7.4 by the shake flask method; assay type: physicochemical
Procedure, shortened: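 Shake-flask partition of the 125I-labeled peptide between n-octanol and PBS pH 7.4; logD from n = 4.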

[32] = Biodistribution in Blood of athymic mouse xenografted with human SJSA-1 cells at 166.5 kBq, iv after 6 hrs by automated gamma counting method; assay type: ADME, organism-based; details: in vivo; procedure, shortened: as §2
[33] = Biodistribution in Urinary bladder of athymic mouse xenografted with human SJSA-1 cells at 166.5 kBq, iv after 30 mins by automated gamma counting method; assay type: ADME, organism-based; details: in vivo, 0.5 h; procedure, shortened: as §1
[34] = Stability in human serum assessed as intact peptide level at 37 degC incubated for 1 hr by RP-HPLC analysis; assay type: ADME, cell-free; details: read-out: Drug uptake; procedure, shortened: as §4

In the case of CC(=O)NC(CCCCNC(=O)c1cccc([125I])c1)C(=O)NCCCCCC(=O)N[C@H](C(=O)N[C@@H](CO)C(=O)N[C@@H](Cc1ccccc1)C(=O)N[C@@]1(C)CCCCCC/C=C/CCC[C@@](C)(C(=O)N[C@@H](CCC(=O)O)C(=O)N[C@@H](CC(N)=O)C(=O)N[C@@H](Cc2ccccc2)C(N)=O)NC(=O)[C@H](CC(C)C)NC(=O)[C@H](CC(C)C)NC(=O)[C@H](C)NC(=O)[C@H](Cc2c[nH]c3ccccc23)NC(=O)[C@H](Cc2ccc(O)cc2)NC(=O)[C@H](CCC(=O)O)NC1=O)[C@@H](C)O (some centres undefined), the Drug uptake [1] is reported as 0.84 % ID/g, the Drug uptake [2] is reported as 2.14 % ID/g and the Drug uptake [3] is reported as 8.33 % ID/g. The Drug uptake [4] was 0.33 % ID/g, the Drug uptake [5] was 0.57 % ID/g and the Drug uptake [6] was 0.58 % ID/g. For the same molecule, the Drug uptake [7] was 0.95 % ID/g, the Drug uptake [8] was 142 %/mg protein and the Drug uptake [9] was 1.14 % ID/g. The Drug uptake [10] was 2.19 % ID/g, the remaining at 72 h [11] was 96% and the Drug uptake [12] was 1.8 % ID/g. The Drug uptake [13] was 3.84 % ID/g, the Drug uptake [14] was 0.43 % ID/g and the Drug uptake [15] was 2.11 % ID/g. For the same molecule, the Drug uptake [16] was 2.5 % ID/g, the Drug uptake [17] was 0.88 % ID/g and the Drug uptake [18] was 1.22 % ID/g. The Drug uptake [19] was 0.25 % ID/g, the Drug uptake [20] was 0.62 % ID/g and the Drug uptake [21] was 4.44 % ID/g. It also gave a Drug uptake [22] of 0.63 % ID/g, a Drug uptake [23] of 0.02 % ID/g and a Drug uptake [24] of 18.41 % ID/g. The Drug uptake [25] was 1.87 % ID/g, the Drug uptake [26] was 1.29 % ID/g and the Drug uptake [27] was 83.1%. The Drug uptake [28] was 0.16 % ID/g, the Drug uptake [29] was 104 %/mg protein and the Drug uptake [30] was 4.72 % ID/g. For the same molecule, the logD [31] was 1.45, the Drug uptake [32] was 5.12 % ID/g and the Drug uptake [33] was 0.61 % ID/g. The remaining at 1 h [34] was 98.2%.
